In brackets after ≈: the same amount, converted by molar mass.

In the test the test system is Mycobacterium tuberculosis variant bovis. Kind of test: Growth inhibition of Mycobacterium bovis BCG 1173P2. The test is classed as functional, Mycobacterium bovis BCG str. Pasteur 1173P2. A digest of the protocol: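 Broth microdilution in 7H9 Middlebrook medium with 0.2% glycerol, 0.5% Tween 80 and OADC. Uses two-fold serial dilutions and about 10^5 bacteria/ml, incubated at 37 °C. Resazurin 0.01% was added at day 8 and incubated overnight, then read as OD 570 minus 630 nm. MIC was taken as the lowest concentration preventing the blue-to-pink change.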
With `Cc1cn([C@@H]2C[C@H](O)[C@@H](CNC(=S)Nc3ccc(Cl)c(C(F)(F)F)c3)O2)c(=O)[nH]c1=O`, the MIC99 – broadly, the lowest concentration that inhibits either 99% of growth or 99% of the strains tested, depending on the study – came to 20 mg/L (≈ 41.8 µM).

On to `Cc1cn([C@@H]2C[C@H](O)[C@@H](CNC(=S)Nc3ccc4c(c3)C(=O)OC43c4ccc(O)cc4Oc4cc(O)ccc43)O2)c(=O)[nH]c1=O`, for which the MIC99 is greater than 150 mg/L.

Take `Cc1cn([C@@H]2C[C@H](O)[C@@H](CNC(=S)Nc3ccc(Cl)c(Cl)c3)O2)c(=O)[nH]c1=O`: the MIC99 stood at 25 mg/L (≈ 56.1 µM).

Take `Cc1cn([C@@H]2C[C@H](O)[C@@H](CNC(=O)Nc3ccc(Cl)c(Cl)c3)O2)c(=O)[nH]c1=O`: the MIC50 (in general, an inhibitory concentration at the 50% level, which refers to growth in some studies and to a panel of isolates in others) amounted to 40 mg/L (≈ 93.2 µM).

Regarding `Cc1cn([C@@H]2C[C@H](O)[C@@H](CNC(=S)NCc3ccc(Cl)c(C(F)(F)F)c3)O2)c(=O)[nH]c1=O`, the MIC99 is 40 mg/L (≈ 81.2 µM).

Take `Cc1cn([C@@H]2C=C[C@@H](CNC(=S)Nc3ccc(Cl)c(C(F)(F)F)c3)O2)c(=O)[nH]c1=O`: the MIC99 was 100 mg/L (≈ 217 µM).

For `Cc1cn([C@@H]2CC[C@@H](CNC(=S)Nc3ccc(Cl)c(C(F)(F)F)c3)O2)c(=O)[nH]c1=O`, the MIC99 stood at 40 mg/L (≈ 86.4 µM).

`Cc1cn([C@@H]2C[C@H](O)[C@@H](CN)O2)c(=O)[nH]c1=O` gave an MIC99 greater than 40 mg/L.

Take `Cc1cn([C@@H]2C[C@H](O)[C@@H](CNC(=S)NCCc3ccc(Cl)c(Cl)c3)O2)c(=O)[nH]c1=O`: the MIC99 worked out at 50 mg/L (≈ 106 µM).

As for `Cc1cn([C@@H]2C[C@H](O)[C@@H](CNC(=O)Nc3ccc(Cl)c(C(F)(F)F)c3)O2)c(=O)[nH]c1=O`, the MIC50 is 40 mg/L (≈ 86.4 µM).

Source of the values: ChEMBL document CHEMBL1137559, “Rational design of 5'-thiourea-substituted alpha-thymidine analogues as thymidine monophosphate kinase inhibitors capable of inhibiting mycobacterial growth” (J Med Chem, 2007).
